According to ChEMBL document CHEMBL1137224, “Design, synthesis, and evaluation of 3,4-dihydro-2H-[1,4]diazepino[6,7,1-hi]indol-1-ones as inhibitors of poly(ADP-ribose) polymerase” (J Med Chem, 2004):

How the values were obtained:
[1] = biological target: Poly [ADP-ribose] polymerase 1 (Homo sapiens, UniProt P09874)
A549 [2] = assay: Ratio of cytotoxicity of topotecan to cytotoxicity of compound at 0.4 uM in combination with topotecan; format: functional, Homo sapiens
A549 [3] = assay: In vitro cytotoxicity of compound at 0.4 uM in combination with topotecan against human lung carcinoma A549 cells; format: functional, cell-based
Outline: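 A549 cells seeded 16–24 h ahead, then exposed to topotecan plus 0.4 μM PARP-1 inhibitor for 3 or 5 days. Cell number read by MTT (540 nm) or SRB (515 nm). Cytotoxicity expressed as % OD relative to mock-treated culture; topotecan IC50 reported in presence of inhibitor.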

A549 [4] = assay: In vitro cytotoxicity against human lung carcinoma A549 cells; format: functional, cell-based
Outline: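 A549 cells seeded 16–24 h before treatment, then exposed to compound alone for 3 or 5 days. Relative cell number read by MTT (0.2 μg/μL, 4 h, DMSO-solubilized, 540 nm) or SRB (10% TCA fix 1 h at 4 °C, 0.4% SRB 30 min, Tris-solubilized, 515 nm). Cytotoxicity taken as % OD of treated versus mock-treated culture; IC50 reported.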

Chain of Poly [ADP-ribose] polymerase 1 (P09874 whole entry): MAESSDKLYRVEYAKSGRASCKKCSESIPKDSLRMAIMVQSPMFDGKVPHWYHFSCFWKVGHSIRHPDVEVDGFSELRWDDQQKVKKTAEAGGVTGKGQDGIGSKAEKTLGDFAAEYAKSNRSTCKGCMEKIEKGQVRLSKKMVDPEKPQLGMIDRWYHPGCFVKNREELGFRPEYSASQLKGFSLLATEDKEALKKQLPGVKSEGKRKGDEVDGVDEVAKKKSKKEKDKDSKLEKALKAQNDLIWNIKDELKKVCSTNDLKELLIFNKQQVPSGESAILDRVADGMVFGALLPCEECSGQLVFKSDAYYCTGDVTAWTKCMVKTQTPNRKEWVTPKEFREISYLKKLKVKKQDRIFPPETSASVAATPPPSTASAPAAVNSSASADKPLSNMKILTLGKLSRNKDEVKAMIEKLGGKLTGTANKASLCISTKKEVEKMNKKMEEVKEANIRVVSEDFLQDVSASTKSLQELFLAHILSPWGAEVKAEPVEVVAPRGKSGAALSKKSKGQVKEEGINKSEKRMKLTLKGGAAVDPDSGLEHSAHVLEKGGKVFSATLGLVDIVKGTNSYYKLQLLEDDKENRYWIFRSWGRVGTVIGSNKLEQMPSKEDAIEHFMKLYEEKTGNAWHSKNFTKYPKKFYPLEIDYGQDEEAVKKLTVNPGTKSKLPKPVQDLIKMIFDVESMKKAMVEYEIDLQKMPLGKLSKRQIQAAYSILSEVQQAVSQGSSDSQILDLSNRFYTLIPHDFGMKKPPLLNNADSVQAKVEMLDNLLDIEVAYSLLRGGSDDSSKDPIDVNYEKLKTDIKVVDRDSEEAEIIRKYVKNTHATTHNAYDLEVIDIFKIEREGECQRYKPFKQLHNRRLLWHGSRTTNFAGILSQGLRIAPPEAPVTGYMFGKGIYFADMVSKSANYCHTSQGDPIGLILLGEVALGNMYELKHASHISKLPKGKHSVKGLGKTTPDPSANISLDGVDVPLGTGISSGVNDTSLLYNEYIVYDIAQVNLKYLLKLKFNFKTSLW

Row | Ki [1] | Structure (SMILES) | PF50 (A549 [2]) | IC50 (A549 [3]) | IC50 (A549 [4])
1 | 57 nM | NN/N=C/c1c(-c2ccc(F)cc2)n2c3c(cccc13)C(=O)NCC2 | – | – | –
2 | 6.4 nM | CN(C)Cc1ccc(-c2cc3cccc4c3n2CCNC4=O)cc1 | 1.9 | 12.6 nM | 7000 nM
3 | 52 nM | Cc1nc2c(O)cccc2c(=O)[nH]1 | – | – | –
4 | – | Cc1c(-c2ccc(F)cc2)n2c3c(cccc13)C(=O)NCC2 | 1.1 | 21.8 nM | 6000 nM
5 | – | O=C1NCCn2c(-c3ccc(F)cc3)cc3cccc1c32 | 1.8 | 13.3 nM | 8000 nM
6 | – | O=C1NCCn2c(-c3ccc(Cl)cc3)cc3cccc1c32 | 1.8 | 13.3 nM | 3000 nM
7 | 70 nM | Cc1cccc2c1CCNC2=O | – | – | –
8 | – | O=C1NCCn2c(-c3ccc(F)cc3)c(/C=N/O)c3cccc1c32 | 1.2 | 20 nM | < 800 nM
9 | – | CN(C)Cc1cccc(-c2cc3cccc4c3n2CCNC4=O)c1 | 1.6 | 15 nM | 11000 nM
10 | 6.9 nM | CNCc1cccc(-c2cc3cccc4c3n2CCNC4=O)c1 | – | – | –
11 | – | O=C1NCCn2cc(/C=N/O)c3cccc1c32 | 1.3 | 18.5 nM | 8000 nM

Row | Structure (SMILES) | Ki [1] | PF50 (A549 [2]) | IC50 (A549 [3]) | IC50 (A549 [4])
12 | O=C1NCCn2c(-c3cccc(Cn4cccc4)c3)cc3cccc1c32 | 12.5 nM | – | – | –
13 | O=Cc1cn2c3c(cccc13)C(=O)NCC2 | 176 nM | – | – | –
14 | N=C(NO)C1c2cccc3c2N(CCNC3=O)C1c1ccc(F)cc1 (stereo not given) | 87 nM | – | – | –
15 | O=C1NCCn2c(-c3ccc(Cn4cccc4)cc3)cc3cccc1c32 | 6.8 nM | – | – | –
